From ChEMBL document CHEMBL2407075, “Sulphonamido-quinoxalines: search for anticancer agent” (Eur J Med Chem, 2013)

How the values were obtained:
Type in all cases: functional
RXF 393 = test: Growth inhibition of human RXF393 cells assessed as cell growth at 10^-5 M after 48 hrs by sulforhodamine B assay; settings: RXF 393, 48 h, read-out: Activity
LOX IMVI = test: Growth inhibition of human LOXIMVI cells assessed as cell growth at 10^-8 M after 48 hrs by sulforhodamine B assay; settings: read-out: Activity
HCT-15 = test: Growth inhibition of human HCT15 cells assessed as cell growth at 10^-5 M after 48 hrs by sulforhodamine B assay; settings: HCT-15, 48 h, read-out: Activity
Outline: (§1)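 Five-dose screen at NCI. Cells in RPMI 1640 with 5% FBS and 2 mM L-glutamine, seeded at 5000–40,000 cells/well and grown 24 h at 37 °C, 5% CO2 before dosing, with time-zero plates TCA-fixed. Drug diluted from DMSO stock to 0.01, 0.1, 1, 10 and 100 µM final, 48 h. Cells fixed with cold TCA (10% final), stained with 0.4% SRB and read at 515 nm. Percent growth from Tz, control and test absorbances; GI50, TGI and LC50 from dose-response curves.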

[1] = Growth inhibition of human Hs 578T cells after 48 hrs by sulforhodamine B assay; settings: for CC50: read-out: LC50 (the source's name)
Outline: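 Adherent cells in RPMI 1640 with 5% FBS and 2 mM L-glutamine were plated at 5000–40,000 cells/well and grown 24 h. Five concentrations (0.01–100 µM, DMSO stock) were added for 48 h at 37 °C. Cells were fixed with cold TCA (10% final) and stained with SRB, read at 515 nm. GI50 came from log concentration–growth curves against time-zero and control plates.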

COLO 205 = test: Growth inhibition of human COLO205 cells assessed as cell growth at 10^-6 M after 48 hrs by sulforhodamine B assay; settings: COLO 205, 48 h, read-out: Activity
Outline: (§2)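 Five-dose NCI-60 run (0.01, 0.1, 1, 10 and 100 µM, as 10-fold dilutions from a DMSO stock made at 400× the top final level). Cells were grown in RPMI 1640 with 5% FBS and 2 mM glutamine and plated for 24 h. They were then exposed for 48 h at 37 °C and 5% CO2. TCA fixation was followed by SRB staining with A515 read-out. Percent growth was taken relative to time-zero and control plates.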

T47D [2] = test: Growth inhibition of human T47D cells after 48 hrs by sulforhodamine B assay; settings: for CC50: read-out: LC50 (the source's name)
Outline: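 Five-dose NCI 60 screen at 0.01, 0.1, 1, 10 and 100 µM, 48 h exposure after 24 h preincubation, in RPMI 1640 with 5% FBS and 2 mM glutamine. Fixed with TCA (10% final for adherent cells, 16% for suspension cells), stained with SRB, A515 read. Percent growth uses time-zero (Tz), control and treated plates. GI50, TGI and LC50 are read from the dose-response curves.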

HCT-116 = test: Growth inhibition of human HCT116 cells assessed as cell growth at 10^-6 M after 48 hrs by sulforhodamine B assay; settings: HCT-116, 48 h, read-out: Activity; outline: as §1
SNB-19 = test: Growth inhibition of human SNB19 cells assessed as cell growth at 10^-8 M after 48 hrs by sulforhodamine B assay; settings: SNB-19, 48 h, read-out: Activity
[3] = Growth inhibition of human Hs 578T cells assessed as cell growth at 10^-7 M after 48 hrs by sulforhodamine B assay; settings: read-out: Activity; outline: as §1
HL-60(TB) = test: Growth inhibition of human HL-60(TB) cells after 48 hrs by sulforhodamine B assay; settings: HL-60, 48 h; for CC50: read-out: LC50 (the source's name)
Outline: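 Leukemia suspension cells in RPMI 1640 with 5% FBS and 2 mM L-glutamine were plated at 5000–40,000 cells/well and grown 24 h. Five concentrations (0.01–100 µM) were given for 48 h at 37 °C. Settled cells were fixed with 80% TCA (16% final) and SRB-stained, read at 515 nm. GI50 came from dose–response curves against time-zero and control plates.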

K562 = test: Growth inhibition of human K562 cells assessed as cell growth at 10^-4 M after 48 hrs by sulforhodamine B assay; settings: K562, 48 h, read-out: Activity
RPMI-8226 = test: Growth inhibition of human RPMI8226 cells assessed as cell growth at 10^-7 M after 48 hrs by sulforhodamine B assay; settings: RPMI-8226, 48 h, read-out: Activity
SNB-75 = test: Growth inhibition of human SNB75 cells assessed as cell growth at 10^-8 M after 48 hrs by sulforhodamine B assay; settings: SNB-75, 48 h, read-out: Activity
[4] = Growth inhibition of human HCC2998 cells assessed as cell growth at 10^-5 M after 48 hrs by sulforhodamine B assay; settings: HCC 2998, 48 h, read-out: Activity; outline: as §1
T47D [5] = test: Growth inhibition of human T47D cells assessed as cell growth at 10^-8 M after 48 hrs by sulforhodamine B assay; settings: read-out: Activity
[6] = Growth inhibition of human HCC2998 cells assessed as cell growth at 10^-7 M after 48 hrs by sulforhodamine B assay; settings: HCC 2998, 48 h, read-out: Activity; outline: as §1
HOP-92 [7] = test: Growth inhibition of human HOP92 cells assessed as cell growth at 10^-6 M after 48 hrs by sulforhodamine B assay; settings: HOP-92, 48 h, read-out: Activity; outline: as §1
UACC-62 [8] = test: Growth inhibition of human UACC62 cells assessed as cell growth at 10^-8 M after 48 hrs by sulforhodamine B assay; settings: UACC-62, 48 h, read-out: Activity
UACC-62 [9] = test: Growth inhibition of human UACC62 cells assessed as cell growth at 10^-7 M after 48 hrs by sulforhodamine B assay; settings: UACC-62, 48 h, read-out: Activity
SN12C = test: Growth inhibition of human SN12C cells assessed as cell growth at 10^-8 M after 48 hrs by sulforhodamine B assay; settings: read-out: Activity
CAKI-1 = test: Growth inhibition of human CAKI-1 cells assessed as cell growth at 10^-8 M after 48 hrs by sulforhodamine B assay; settings: CAKI-1, 48 h, read-out: Activity; outline: as §2
SW-620 = test: Growth inhibition of human SW620 cells assessed as cell growth at 10^-6 M after 48 hrs by sulforhodamine B assay; settings: SW-620, 48 h, read-out: Activity
MDA-MB-231 = test: Growth inhibition of human MDA-MB-231 cells assessed as cell growth at 10^-8 M after 48 hrs by sulforhodamine B assay; settings: MDA-MB-231, 48 h, read-out: Activity
HOP-92 [10] = test: Growth inhibition of human HOP92 cells assessed as cell growth at 10^-8 M after 48 hrs by sulforhodamine B assay; settings: HOP-92, 48 h, read-out: Activity; outline: as §1
NCI-H226 = test: Growth inhibition of human NCI-H226 cells assessed as cell growth at 10^-7 M after 48 hrs by sulforhodamine B assay; settings: NCI-H226, 48 h, read-out: Activity
NCI-H23 = test: Growth inhibition of human NCI-H23 cells assessed as cell growth at 10^-7 M after 48 hrs by sulforhodamine B assay; settings: NCI-H23, 48 h, read-out: Activity

Compound	growth at 10 µM (RXF 393)	growth at 0.01 µM (LOX IMVI)	growth at 10 µM (HCT-15)	CC50 [1]	growth at 1 µM (COLO 205)	GI50 (T47D [2])	CC50 (T47D [2])	growth at 1 µM (HCT-116)	growth at 0.01 µM (SNB-19)	growth at 0.1 µM [3]	GI50 (HL-60(TB))	CC50 (HL-60(TB))	growth at 100 µM (K562)	growth at 0.1 µM (RPMI-8226)	growth at 0.01 µM (SNB-75)	growth at 10 µM [4]	growth at 0.01 µM (T47D [5])	growth at 0.1 µM [6]	growth at 1 µM (HOP-92 [7])	growth at 0.01 µM (UACC-62 [8])	other results
O=S(=O)(Nc1ccc(Cl)cc1)c1ccc2nc(-c3ccccc3)c(-c3ccccc3)nc2c1	-41%	99%	3%	> 100 µM	103%	1.62 µM	> 100 µM	80%	100%	98%	2.09 µM	> 100 µM	58%	101%	75%	2%	95%	99%	78%	95%	TGI [1]: > 100 µM; growth at 0.1 µM (UACC-62 [9]): 87%; growth at 0.01 µM (SN12C): 95%; growth at 0.01 µM (CAKI-1): 87%; growth at 1 µM (SW-620): 88%; growth at 0.01 µM (MDA-MB-231): 99%; growth at 0.01 µM (HOP-92 [10]): 96%; growth at 0.1 µM (NCI-H226): 99%; growth at 0.1 µM (NCI-H23): 92%
O=S(=O)(Nc1ccccn1)c1ccc2nc(-c3ccccc3)c(-c3ccccc3)nc2c1	-44%	97%	3%	> 100 µM	94%	1.12 µM	> 100 µM	75%	100%	94%	1.71 µM	> 100 µM	48%	104%	85%	-14%	95%	100%	77%	92%	GI50 [1]: 1.56 µM; TGI (T47D [2]): 5.14 µM; growth at 0.1 µM (UACC-62 [9]): 92%; growth at 0.01 µM (SN12C): 95%; growth at 0.01 µM (CAKI-1): 91%; growth at 1 µM (SW-620): 87%; growth at 0.01 µM (MDA-MB-231): 110%; growth at 0.01 µM (HOP-92 [10]): 94%; growth at 0.1 µM (NCI-H226): 95%; growth at 0.1 µM (NCI-H23): 94%
